In ChEMBL document CHEMBL1811802, “Synthesis and significant cytostatic activity of 7-hetaryl-7-deazaadenosines” (J Med Chem, 2011):

How the values were obtained:
[1] = test system: A549; experiment: Cytostatic activity against human A549 cells after 5 days by SRB assay; type: functional; conditions: A549, 120 h
Summary of the method: (§1)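 Cells seeded per line density, overnight at 37 °C; day-zero plate TCA-fixed. 5-fold serial dilutions added, 5-day incubation; TCA fixation, 0.057% SRB in 1% acetic acid 30 min, dye dissolved in 10 mM Tris pH 10.5, A500. Growth relative to day-zero and untreated; GIC50 from sigmoidal dose–response fit; mean of two independent experiments.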

[2] = test system: NCI-H23; experiment: Cytostatic activity against human NCI-H23 cells after 5 days by SRB assay; type: functional; conditions: NCI-H23, 120 h; summary of the method: as §1
[3] = test system: PC-3; experiment: Cytostatic activity against human PC3 cells after 5 days by SRB assay; type: functional; conditions: PC-3, 120 h; summary of the method: as §1
[4] = test system: HCT-116; experiment: Cytostatic activity against human HCT116 cells after 5 days by SRB assay; type: functional; conditions: HCT-116, 120 h; summary of the method: as §1
[5] = Cytostatic activity against human Hs578 cells after 5 days by SRB assay; type: functional; conditions: Hs578, 120 h; summary of the method: as §1
[6] = test system: BT-549; experiment: Cytostatic activity against human BT549 cells after 5 days by SRB assay; type: functional; conditions: BT-549, 120 h; summary of the method: as §1
[7] = test system: MT4; experiment: Cytostatic activity against human MT4 cells after 5 days by SRB assay; type: functional; conditions: MT4, 120 h
[8] = test system: HL-60; experiment: Cytotoxicity against human HL60 cells after 3 days by XTT assay; type: functional, cell-based; conditions: HL-60, 72 h
Summary of the method: (§2)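 Suspension-grown cell lines, 3-day compound incubation; viability read by XTT metabolic assay; IC50 averaged from four independent experiments.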

[9] = Cytotoxicity against human HeLaS3 cells after 3 days by XTT assay; type: functional, cell-based; conditions: HeLa S3, 72 h; summary of the method: as §2
[10] = test system: CCRF-CEM; experiment: Cytotoxicity against human CCRF-CEM cells after 3 days by XTT assay; type: functional, cell-based; conditions: 72 h; summary of the method: as §2
[11] = target: Adenosine kinase (Homo sapiens, UniProt P55263); experiment: Inhibition of human ADK using [3H]-adenosine by scintillation counting
[12] = test system: K562; experiment: Cytotoxicity against human K562 cells after 3 days by MTT assay; type: functional, cell-based; conditions: K562, 72 h
[13] = test system: K562; experiment: Cytotoxicity against human paclitaxel resistant K562 cells after 3 days by MTT assay; type: functional, cell-based; conditions: K562, 72 h
[14] = test system: BV-173; experiment: Cytotoxicity against human BV173 cells after 3 days by MTT assay; type: functional, cell-based; conditions: BV-173, 72 h
[15] = Cytotoxicity against human CEM-DNR-bulk cells after 3 days by MTT assay; type: functional, cell-based; conditions: 72 h
[16] = test system: L1210; experiment: Cytotoxicity against mouse L1210 cells after 3 days by MTT assay; type: functional, cell-based; conditions: L1210, 72 h
[17] = test system: EL4; experiment: Cytotoxicity against mouse EL4 cells after 3 days by MTT assay; type: functional, cell-based; conditions: EL4, 72 h
[18] = test system: MCF7; experiment: Cytotoxicity against human MCF7 cells after 3 days by MTT assay; type: functional, cell-based; conditions: MCF7, 72 h
[19] = test system: BT-549; experiment: Cytotoxicity against human BT549 cells after 3 days by MTT assay; type: functional, cell-based; conditions: BT-549, 72 h
[20] = test system: MDA-MB-231; experiment: Cytotoxicity against human MDA-MB-231 cells after 3 days by MTT assay; type: functional, cell-based; conditions: MDA-MB-231, 72 h
[21] = test system: SK-N-AS; experiment: Cytotoxicity against human SK-N-AS cells after 3 days by MTT assay; type: functional, cell-based; conditions: 72 h
[22] = Cytotoxicity against human U87MG cells after 3 days by MTT assay; type: functional, cell-based, U-87MG ATCC; conditions: U-87 MG, 72 h
[23] = test system: C6; experiment: Cytotoxicity against rat C6 cells after 3 days by MTT assay; type: functional, cell-based; conditions: C6, 72 h
[24] = test system: HT-29; experiment: Cytotoxicity against human HT-29 cells after 3 days by MTT assay; type: functional, cell-based; conditions: HT-29, 72 h
[25] = test system: HCT-116; experiment: Cytotoxicity against human HCT116 cells after 3 days by MTT assay; type: functional, cell-based; conditions: HCT-116, 72 h
[26] = test system: CT26; experiment: Cytotoxicity against mouse CT26 cells after 3 days by MTT assay; type: functional, cell-based; conditions: CT26, 72 h
[27] = test system: PC-3; experiment: Cytotoxicity against human PC3 cells after 3 days by MTT assay; type: functional, cell-based; conditions: PC-3, 72 h
[28] = test system: LNCaP; experiment: Cytotoxicity against human LNCAP cells after 3 days by MTT assay; type: functional, cell-based; conditions: 72 h
[29] = test system: MAT-Ly-Lu; experiment: Cytotoxicity against rat MAT-LyLu cells after 3 days by MTT assay; type: functional, cell-based; conditions: 72 h
[30] = Cytotoxicity against human NCI-H146 cells after 3 days by MTT assay; type: functional, cell-based; conditions: NCI-H146, 72 h
[31] = Cytotoxicity against human MES-SA cells after 3 days by MTT assay; type: functional, cell-based; conditions: 72 h
[32] = test system: HeLa; experiment: Cytotoxicity against human HeLa cells after 3 days by MTT assay; type: functional, cell-based; conditions: 72 h
[33] = test system: SK-OV-3; experiment: Cytotoxicity against human SKOV3 cells after 3 days by MTT assay; type: functional, cell-based; conditions: SK-OV-3, 72 h
[34] = test system: SK-MEL-2; experiment: Cytotoxicity against human SK-MEL-2 cells after 3 days by MTT assay; type: functional, cell-based; conditions: SK-MEL-2, 72 h
[35] = test system: HPAC; experiment: Cytotoxicity against human HPAC cells after 3 days by MTT assay; type: functional, cell-based; conditions: 72 h
[36] = Cytotoxicity against mouse P388D1 cells after 3 days by MTT assay; type: functional, cell-based; conditions: P388D1, 72 h
[37] = test system: BJ; experiment: Cytotoxicity against human BJ cells after 3 days by MTT assay; type: cell-based; conditions: 72 h
[38] = Inhibition of RNA polymerase 2 in human HeLaScribe nuclear extracts after 1 hr
Summary of the method: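 HeLaScribe nuclear extract transcription with CMV(+) template DNA, 3 mM MgCl2, 400 μM CTP/GTP/UTP, 25 μM [33P]ATP. Inhibitor preincubated 5 min at 30 °C, then 1 h at 30 °C. Products run on 6% urea–polyacrylamide gel; full-length transcript quantified; IC50 is 50% product decrease.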

Adenosine kinase, sequence (P55263 whole entry): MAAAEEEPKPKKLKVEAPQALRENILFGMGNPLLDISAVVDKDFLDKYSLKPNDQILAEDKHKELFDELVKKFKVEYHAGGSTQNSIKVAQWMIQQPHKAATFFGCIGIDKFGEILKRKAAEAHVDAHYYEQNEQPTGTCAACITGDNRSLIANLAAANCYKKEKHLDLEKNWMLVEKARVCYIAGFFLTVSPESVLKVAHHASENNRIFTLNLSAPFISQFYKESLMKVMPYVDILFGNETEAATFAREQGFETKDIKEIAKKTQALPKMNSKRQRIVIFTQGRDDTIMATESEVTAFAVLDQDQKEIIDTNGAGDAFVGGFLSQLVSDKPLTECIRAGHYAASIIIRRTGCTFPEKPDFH

Row | SMILES | IC50 [12] [nM] | IC50 [13] [nM] | IC50 [14] [nM] | IC50 [15] [nM] | IC50 [16] [nM] | IC50 [17] [nM] | IC50 [18] [nM] | IC50 [19] [nM] | IC50 [20] [nM] | IC50 [21] [nM] | IC50 [22] [nM] | IC50 [23] [nM] | IC50 [24] [nM] | IC50 [26] [nM] | IC50 [27] [nM] | IC50 [28] [nM] | IC50 [30] [nM] | IC50 [31] [nM] | IC50 [32] [nM] | IC50 [33] [nM] | further results
1 | Nc1ncnc2c1c(-c1cn[nH]c1)cn2[C@@H]1O[C@H](CO)[C@@H](O)[C@H]1O | 9830 | 92 | 9780 | 104 | 258 | > 10000 | > 10000 | 108 | > 10000 | > 10000 | > 10000 | 538 | 136 | 396 | > 10000 | 9550 | > 10000 | 7740 | 185 | > 10000 | GI50 [1]: 192 nM; GI50 [2]: 144 nM; GI50 [3]: 14 nM; GI50 [4]: 970 nM; GI50 [5]: 12 nM; GI50 [6]: 50 nM; GI50 [7]: 110 nM; IC50 [8]: > 25000 nM; IC50 [9]: 220 nM; IC50 [10]: 560 nM; IC50 [11]: 50 nM; IC50 [25]: > 10000 nM; IC50 [29]: > 10000 nM; IC50 [34]: > 10000 nM; IC50 [35]: 141 nM; IC50 [36]: 93 nM; IC50 [37]: > 10000 nM
2 | Nc1nc(Cl)nc2c1ncn2[C@H]1C[C@H](O)[C@@H](CO)O1 [CLADRIBINE] | 7690 | 170 | 0.8 | 352 | 393 | 848 | 2350 | 123 | > 10000 | > 10000 | > 10000 | 9070 | 9440 | 131 | 8280 | > 10000 | > 10000 | 165 | > 10000 | > 10000 | IC50 [25]: 9430 nM; IC50 [34]: > 10000 nM; IC50 [35]: 9320 nM; IC50 [36]: 285 nM; IC50 [37]: > 10000 nM
3 | Nc1ncnc2c1c(-c1cc[nH]c1)cn2[C@@H]1O[C@H](CO)[C@@H](O)[C@H]1O | 33 | 9 | 4 | 8 | 84 | 9420 | 6310 | 6 | 27 | > 10000 | > 10000 | 3680 | 4050 | 17 | > 10000 | 21 | > 10000 | 81 | 40 | > 10000 | GI50 [1]: 5.3 nM; GI50 [2]: 33 nM; GI50 [3]: 29 nM; GI50 [4]: 5.9 nM; GI50 [5]: 4.4 nM; GI50 [6]: 8 nM; GI50 [7]: 24 nM; IC50 [8]: 840 nM; IC50 [9]: 70 nM; IC50 [10]: 110 nM; IC50 [11]: > 5000 nM; IC50 [34]: 8710 nM; IC50 [35]: 68 nM; IC50 [36]: 10 nM; IC50 [37]: 6090 nM
4 | Nc1ncnc2c1c(-c1ccco1)cn2[C@@H]1O[C@H](COP(=O)(O)OP(=O)(O)OP(=O)(O)O)[C@@H](O)[C@H]1O |  |  |  |  |  |  |  |  |  |  |  |  |  |  |  |  |  |  |  |  | IC50 ([38]; read-out: IC50): 148000 nM
5 | Nc1ncnc2c1c(-c1ccoc1)cn2[C@@H]1O[C@H](COP(=O)(O)OP(=O)(O)OP(=O)(O)O)[C@@H](O)[C@H]1O |  |  |  |  |  |  |  |  |  |  |  |  |  |  |  |  |  |  |  |  | IC50 ([38]; read-out: IC50): > 400000 nM
6 | CC[C@H](C)[C@@H]1NC(=O)CNC(=O)[C@@H]2Cc3c([nH]c4cc(O)ccc34)[S+]([O-])C[C@@H](NC(=O)CNC1=O)C(=O)N[C@@H](CC(N)=O)C(=O)N1C[C@H](O)C[C@H]1C(=O)N[C@@H]([C@@H](C)[C@@H](O)CO)C(=O)N2 (stereo partly drawn) [alpha-Amanitin] |  |  |  |  |  |  |  |  |  |  |  |  |  |  |  |  |  |  |  |  | IC50 [38]: 2.2 ng/mL
